The values that follow come from paper PMC3609577 (Diabetes, 2013).

One data set relates to SIRT1. Conditions: cited from earlier work.
The subject of data set [1] is CD38. As to conditions: ref Kellenberger et al. 19; cited from earlier work.
Data set [2] has as its system wild-type and CD38 knockout MEFs. The experiment in a line: Intracellular NAD+ levels in wild-type and CD38 knockout MEFs. It counts as cell-based, mouse. As to conditions: quercetin 50 μmol/L, 6 h; for Intracellular NAD+ levels in CD38 knockout MEFs: apigenin 25 μmol/L.
The test system of a further data set is A549 cells. The experiment in a line: Intracellular NAD+ levels in A549 cells. In kind it is cell-based, human. Conditions: for Intracellular NAD+ levels over time in cells incubated in PBS: A549 cells in PBS, quercetin 50 μmol/L, apigenin 25 μmol/L; for Intracellular NAD+ levels, dose response: A549 cells, 6 h incubation.
In data set [3] the target is T1, recombinant human CD38 (Homo sapiens, UniProt P28907).
T1 sequence (P28907 43-300 limits assumed): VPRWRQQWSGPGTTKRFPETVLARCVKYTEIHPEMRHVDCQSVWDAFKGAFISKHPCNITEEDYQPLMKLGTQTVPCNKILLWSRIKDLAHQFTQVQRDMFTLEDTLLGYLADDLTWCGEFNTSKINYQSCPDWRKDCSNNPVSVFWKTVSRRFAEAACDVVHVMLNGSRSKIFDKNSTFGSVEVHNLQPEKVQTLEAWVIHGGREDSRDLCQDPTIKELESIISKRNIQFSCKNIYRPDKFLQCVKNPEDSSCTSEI
The data set can be described thus: In vitro CD38 NAD+ase activity. It counts as biochemical.

For data set [4], the target named is T2, endogenous CD38 (A549 cells) (Homo sapiens, UniProt P28907).
T2 sequence (P28907 1-300): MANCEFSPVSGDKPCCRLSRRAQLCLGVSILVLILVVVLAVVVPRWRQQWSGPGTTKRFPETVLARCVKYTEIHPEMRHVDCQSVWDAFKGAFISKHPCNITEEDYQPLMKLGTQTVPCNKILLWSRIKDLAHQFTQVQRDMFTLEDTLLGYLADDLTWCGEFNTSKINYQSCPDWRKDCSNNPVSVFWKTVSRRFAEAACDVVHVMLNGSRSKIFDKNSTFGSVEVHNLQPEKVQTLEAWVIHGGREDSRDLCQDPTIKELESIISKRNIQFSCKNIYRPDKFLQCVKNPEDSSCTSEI
The data set can be described thus: Endogenous CD38 NAD+ase activity in protein lysates from A549 cells. In kind it is biochemical.

In a further data set the test system is atherosclerosis in mice. Conditions: cited from earlier work.
The test system of data set [5] is HepG2 cells. The experiment in a line: Protein acetylation in HepG2 cells. It counts as cell-based, human.
The next data set deals with AMPK. Conditions: cited from earlier work.
Data set [6] deals with HepG2 cells. The experiment in a line: Lipid accumulation in HepG2 cells. It counts as cell-based, human. As to conditions: 0.5 mmol/L oleate/palmitate (2:1) plus 25 μmol/L apigenin.
Data set [7] deals with T1, recombinant human CD38. The data set can be described thus: In vitro CD38 ADP-ribosyl-cyclase activity. In kind it is biochemical.
In data set [8] the test system is C57BL/6 mice on a high-fat diet. The experiment in a line: Glucose homeostasis and liver lipid metabolism in high-fat diet obese mice. It counts as in vivo, mouse.
The target in data set [9] is T3, CD38 (Mus musculus, UniProt P56528).
T3 sequence (P56528 1-304): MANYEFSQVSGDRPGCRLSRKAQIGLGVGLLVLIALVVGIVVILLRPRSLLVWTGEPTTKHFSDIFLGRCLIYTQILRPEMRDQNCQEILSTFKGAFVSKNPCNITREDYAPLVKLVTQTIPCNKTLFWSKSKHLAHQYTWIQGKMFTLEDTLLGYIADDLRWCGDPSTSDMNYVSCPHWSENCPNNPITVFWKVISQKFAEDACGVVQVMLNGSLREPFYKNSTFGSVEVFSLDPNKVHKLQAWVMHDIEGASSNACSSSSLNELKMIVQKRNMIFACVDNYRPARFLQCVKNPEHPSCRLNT
The data set can be described thus: Liver CD38 activity, NAD+ and protein readouts in high-fat diet obese mice. As to conditions: 100 mg/kg i.p. daily for 1 week vs vehicle. In kind it is in vivo. The gist of the method: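 Twelve 20-week-old C57BL/6 mice were fed a high-fat diet (60% of calories from fat) ad libitum for 4 weeks, then randomised into two groups. Groups received the test compound at 100 mg/kg i.p. or DMSO vehicle once daily for 7 days while staying on the diet. Hepatic NAD+ was measured by enzymatic cycling. Liver lysates were immunoblotted with anti-acetyl-lysine and quantified as intensity-profile area; n = 3 per group.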

For the molecule `O=c1c(O)c(-c2ccc(O)c(O)c2)oc2cc(O)cc(O)c12` [quercetin, 2-(3,4-dihydroxyphenyl)-3,5,7-trihydroxy-4H-chromen-4-one], the “SIRT1 activation in vitro” value with SIRT1 is given as “activate SIRT1 in vitro”. Moreover, the “CD38 inhibition in vitro” value with CD38 [1] is on record as “inhibit CD38 in vitro”. Moreover, the “Intracellular NAD+ levels in CD38 knockout MEFs” value in data set [2] is recorded as “does not further increase NAD^+ levels in CD38 knockout MEFs”. Besides, the “Intracellular NAD+ levels in wild-type MEFs” value in data set [2] (wild-type MEFs) is listed as “promotes an increase in NAD^+ in the wild-type MEFs”. Also, in the data set on A549 cells, the “Intracellular NAD+ levels over time in cells incubated in PBS” value is “NAD^+ levels were stable over time”. Besides, the “Intracellular NAD+ levels, dose response” value in the data set with A549 cells is “promotes an increase in intracellular NAD^+ in a dose-dependent manner”. Moreover, the concentration for half-maximal inhibition (IC50) (in general, the concentration that inhibits the measured activity by half) on recombinant human CD38 [3] came to 13.8 ± 2.1 µM; in [4], 16.4 ± 1.8 µM. Moreover, the Atherosclerosis in mice entry with atherosclerosis in mice was “ameliorate atherosclerosis in mice”.

Consider `O=c1cc(-c2ccc(O)cc2)oc2cc(O)cc(O)c12` [apigenin, 5,7-dihydroxy-2-(4-hydroxyphenyl)-4H-1-benzopyran-4-one], for which the Total protein acetylation result in the data set with HepG2 cells [5] (apigenin 25 μmol/L, 6 h) is reported as “decreases total protein acetylation”. For the same molecule, the “Acetylation of p53 (K382) and RelA/p65 (K310)” value with HepG2 cells [5] (apigenin 25 M (so in the source), 4 hours, MG132 10 µM) was “decreased acetylation of p53 at K382 and also of RelA/p65 at K310”. Also, in the data set with AMPK, the AMPK activation entry is on record as “very poor AMPK activator”. For the same molecule, in the data set with HepG2 cells [6], the “Lipid accumulation (total triglycerides) in cells” value is on record as “decreases lipid accumulation in cells”. Besides, the “Intracellular NAD+ levels in CD38 knockout MEFs” value in [2] was “had no effect on NAD^+ levels”. Further, the IC50 on recombinant human CD38 [7] was 12.8 ± 1.6 µM. In the data set with A549 cells, the “Intracellular NAD+ levels over time in cells incubated in PBS” value is listed as “protected against NAD^+ depletion” and the “Intracellular NAD+ levels, dose response” value is “increased NAD^+ levels in cells in a dose-dependent manner”. Besides, the “Total triglyceride content in the liver” value in data set [8] (100 mg/kg i.p. daily for 1 week vs control) is given as “lower triglyceride levels in the liver”. Moreover, in data set [8] (100 mg/kg i.p. daily for 1 week vs vehicle), the “Liver mRNA expression of lipid oxidation markers (RT-PCR)” value is “increased expression of the enzymes MCAD and LCAD in the liver”. In addition, the “Glucose homeostasis (glucose tolerance test, AUC)” value in data set [8] (100 mg/kg i.p. daily for 1 week, 1.5 g/kg i.p. dextrose) is given as “improve glucose homeostasis”. Besides, the “Food intake and body weight during treatment” value in data set [8] (100 mg/kg i.p. daily for 7 days vs vehicle) was “no difference in these parameters between groups”. In [8] (100 mg/kg i.p. daily, 24 h fasting, day 7), the “Fasting blood glucose levels” value was “significantly lower”. For the same molecule, the “Blood glucose levels, ad libitum feeding” value in [8] (100 mg/kg i.p. daily, after 4 days of treatment vs control) is “significantly lower blood glucose levels”. The molecule further showed a concentration for half-maximal inhibition (IC50) in data set [4] of 14.8 ± 2.2 µM. Further, the Atherosclerosis in mice entry with atherosclerosis in mice was “ameliorate atherosclerosis in mice”. Moreover, on CD38 [9], the “CD38 activity in the liver” value is “decreased CD38 activity in the liver”; the “Global acetylation of proteins in liver (acetyl-lysine antibody)” value is “statistically significant decrease in global acetylation of proteins”; the “Hepatic NAD+ levels” value is “increase in hepatic NAD^+ levels”; the “Liver expression of CD38, SIRT1, Nampt (immunoblot)” value was “no significant differences in the expression of CD38, SIRT1, or Nampt”. Besides, the “Liver phosphorylation (Thr172) and total levels of AMPK (immunoblot)” value on CD38 [9] is “did not see any changes in phosphorylation or total levels of AMPK”.
